From ChEMBL document CHEMBL1799931, “Synthesis, evaluation and metabolic studies of radiotracers containing a 4-(4-[18F]-fluorobenzyl)piperidin-1-yl moiety for the PET imaging of NR2B NMDA receptors” (Eur J Med Chem, 2011) come the findings set out here.

The subject of one data set is Mus musculus. Put plainly: Analgesic activity in po dosed mouse assessed as licking behavior measured after 20 to 25 mins by formalin test. The data set is classed as functional, organism-based.
The test system of data set [1] is Liver. Put plainly: Biodistribution in Sprague-Dawley rat liver at 3.2 to 18.6 MBq, iv after 120 mins by micro PET analysis. The data set is classed as ADME, organism-based. The note with it: in vivo, 2 h. In short, it runs like this:
(§1)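 Male Sprague-Dawley rats (235-310 g) under isoflurane got 18F radiotracer (3.2-18.6 MBq) by tail-vein catheter, n = 3. Dynamic microPET scan for 120 min, then ex vivo tissue counting at 120 min post-injection. Values are %ID/g ± SEM.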

Data set [2] deals with Rattus norvegicus. Put plainly: Biodistribution in Sprague-Dawley rat bladder at 3.2 to 18.6 MBq, iv after 120 mins by micro PET analysis. The data set is classed as ADME, organism-based, Urinary bladder. Particulars: in vivo, 2 h. In short, it runs like this:
as §1

In the next data set the test system is Hippocampus. Put plainly: Biodistribution in Sprague-Dawley rat hippocampus at 3.2 to 18.6 MBq, iv after 120 mins by micro PET analysis. The note with it: in vivo, 2 h.
A short description of data set [3]: Metabolic stability in Sprague-Dawley rat plasma assessed as half life by radio thin layer chromatography analysis. Type of data set: ADME, cell-free. Put shortly: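 Anesthetized male Sprague-Dawley rats (235-330 g) given radiotracer (3.2-15.1 MBq). Femoral arterial blood was sampled over 90 min and plasma gamma-counted. Plasma was diluted with acetonitrile, centrifuged and run on silica radio-TLC with cold reference, giving parent and radiometabolite fractions.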

For another data set, the system named is Bone. The experiment in a line: Biodistribution in Sprague-Dawley rat bone at 3.2 to 18.6 MBq, iv after 120 mins by micro PET analysis. The data set is classed as ADME, organism-based, Bone element. Particulars: in vivo, 2 h. Put shortly:
as §1

Another data set deals with Brain. Put plainly: Biodistribution in Sprague-Dawley rat brain at 3.2 to 18.6 MBq, iv after 120 mins by micro PET analysis. The data set is classed as ADME, organism-based. Particulars: in vivo, 2 h. Put shortly: as §1
The test system of another data set is Muscle tissue. The experiment in a line: Biodistribution in Sprague-Dawley rat muscle at 3.2 to 18.6 MBq, iv after 120 mins by micro PET analysis. The data set is classed as ADME, organism-based. Particulars: in vivo, 2 h. Put shortly: as §1
A further data set has as its system Pancreas. Put plainly: Biodistribution in Sprague-Dawley rat pancreas at 3.2 to 18.6 MBq, iv after 120 mins by micro PET analysis. The data set is classed as ADME, organism-based. Particulars: in vivo, 2 h. In short, it runs like this:
as §1

A further data set concerns Spleen. The experiment in a line: Biodistribution in Sprague-Dawley rat spleen at 3.2 to 18.6 MBq, iv after 120 mins by micro PET analysis. The data set is classed as ADME, organism-based. Particulars: in vivo, 2 h. Put shortly: as §1
The test system of another data set is Lung. Put plainly: Biodistribution in Sprague-Dawley rat lung at 3.2 to 18.6 MBq, iv after 120 mins by micro PET analysis. The data set is classed as ADME, organism-based. Particulars: in vivo, 2 h. In short, it runs like this:
as §1

Another data set concerns Heart. Put plainly: Biodistribution in Sprague-Dawley rat heart at 3.2 to 18.6 MBq, iv after 120 mins by micro PET analysis. The data set is classed as ADME, organism-based. The note with it: in vivo, 2 h. Put shortly:
as §1

For the next data set, the system named is Cerebellum. Put plainly: Biodistribution in Sprague-Dawley rat cerebellum at 3.2 to 18.6 MBq, iv after 120 mins by micro PET analysis. Particulars: in vivo, 2 h.
The subject of the next data set is Thymus. The experiment in a line: Biodistribution in Sprague-Dawley rat thymus at 3.2 to 18.6 MBq, iv after 120 mins by micro PET analysis. The note with it: in vivo, 2 h. The data set is classed as ADME, organism-based. Put shortly: as §1
In a further data set the test system is Intestine. Put plainly: Biodistribution in Sprague-Dawley rat intestine at 3.2 to 18.6 MBq, iv after 120 mins by micro PET analysis. Type of data set: ADME, organism-based. Particulars: in vivo, 2 h. In short, it runs like this:
as §1

Data set [4] in a line: Biodistribution in Sprague-Dawley rat urine at 3.2 to 18.6 MBq, iv after 120 mins by micro PET analysis. Type of data set: ADME, organism-based. The note with it: in vivo, 2 h. Put shortly:
as §1

The test system of a further data set is Kidney. Put plainly: Biodistribution in Sprague-Dawley rat kidney at 3.2 to 18.6 MBq, iv after 120 mins by micro PET analysis. The data set is classed as ADME, organism-based. Particulars: in vivo, 2 h. In short, it runs like this:
as §1

Data set [5] can be described thus: Biodistribution in Sprague-Dawley rat fat at 3.2 to 18.6 MBq, iv after 120 mins by micro PET analysis. The data set is classed as ADME, organism-based, Adipose tissue. The note with it: in vivo, 2 h. In short, it runs like this:
as §1

The target of data set [6] is T1, Glutamate NMDA receptor; GRIN1/GRIN2B (Homo sapiens, UniProt Q05586+Q13224). The experiment in a line: Antagonist activity against NR1a/NR2B receptor transfected in human HEK293 cells assessed as inhibition of NMDA-induced Ca2+ influx. The data set is classed as functional, cell-based.
The nature of data set [7]: Half life in rat plasma. The data set is classed as ADME, cell-free.
For data set [8], the system named is Rattus norvegicus. Put plainly: Analgesic activity against carrageenan-induced mechanical hyperalgesia in iv dosed rat. The data set is classed as functional.
Data set [9] addresses Glutamate NMDA receptor; GRIN1/GRIN2A (Homo sapiens) (UniProt Q05586+Q12879). Put plainly: Antagonist activity against NR1a/NR2A receptor transfected in human HEK293 cells assessed as inhibition of NMDA-induced Ca2+ influx at 10 uM. The data set is classed as functional, cell-based. In short, it runs like this:
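HEK293 cells co-transfected 1:1 with NR1-1a plus NR2A-GFP or NR2B-GFP, D-APV (100 µM) after transfection, used at 24 h. Cells loaded with Fura-2/AM 45 min at 37 °C, then held in HBBSS with glycine, pH 7.45, at room temperature under perfusion. NMDA 100 µM for 30 s; ligands applied 60 s before and during.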

For data set [10], the target named is T1, Glutamate NMDA receptor; GRIN1/GRIN2B. The experiment in a line: Displacement of [3H]-Ro-256981 from recombinant NR1/NR2B receptor. Type of data set: protein-complex assay. (Loss of bound radioactivity is the signal in a displacement assay; it reports binding, not function.)
Data set [11] concerns Liver. Put plainly: Metabolic stability of the compound in rat liver homogenate after 30 mins. The note with it: tissue homogenate, 0.5 h. Type of data set: ADME, tissue-based. In short, it runs like this: (§2)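 Rat plasma or liver homogenate (0.450 mL) spiked with ligand at 5-200 mg/L. Samples were deproteinized with acetonitrile immediately or after 30 min at 37 °C, then analysed by HPLC in triplicate injections.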

Another data set relates to Plasma. The experiment in a line: Metabolic stability of the compound in rat plasma after 30 mins. The data set is classed as ADME, cell-free. Particulars: 0.5 h. Put shortly: as §2
In data set [12] the test system is Rattus norvegicus. Put plainly: Biodistribution in Sprague-Dawley rat cartilage at 3.2 to 18.6 MBq, iv after 120 mins by micro PET analysis. The data set is classed as ADME, organism-based, Cartilage tissue. Particulars: in vivo, 2 h. Put shortly: as §1
The mark [13] stands for this setting: Mus musculus, po, read-out: ED50.

SMILES strings stand for the structures. Some results are limits rather than exact numbers.

T1 sequence (Q13224 whole entry, other chains not shown): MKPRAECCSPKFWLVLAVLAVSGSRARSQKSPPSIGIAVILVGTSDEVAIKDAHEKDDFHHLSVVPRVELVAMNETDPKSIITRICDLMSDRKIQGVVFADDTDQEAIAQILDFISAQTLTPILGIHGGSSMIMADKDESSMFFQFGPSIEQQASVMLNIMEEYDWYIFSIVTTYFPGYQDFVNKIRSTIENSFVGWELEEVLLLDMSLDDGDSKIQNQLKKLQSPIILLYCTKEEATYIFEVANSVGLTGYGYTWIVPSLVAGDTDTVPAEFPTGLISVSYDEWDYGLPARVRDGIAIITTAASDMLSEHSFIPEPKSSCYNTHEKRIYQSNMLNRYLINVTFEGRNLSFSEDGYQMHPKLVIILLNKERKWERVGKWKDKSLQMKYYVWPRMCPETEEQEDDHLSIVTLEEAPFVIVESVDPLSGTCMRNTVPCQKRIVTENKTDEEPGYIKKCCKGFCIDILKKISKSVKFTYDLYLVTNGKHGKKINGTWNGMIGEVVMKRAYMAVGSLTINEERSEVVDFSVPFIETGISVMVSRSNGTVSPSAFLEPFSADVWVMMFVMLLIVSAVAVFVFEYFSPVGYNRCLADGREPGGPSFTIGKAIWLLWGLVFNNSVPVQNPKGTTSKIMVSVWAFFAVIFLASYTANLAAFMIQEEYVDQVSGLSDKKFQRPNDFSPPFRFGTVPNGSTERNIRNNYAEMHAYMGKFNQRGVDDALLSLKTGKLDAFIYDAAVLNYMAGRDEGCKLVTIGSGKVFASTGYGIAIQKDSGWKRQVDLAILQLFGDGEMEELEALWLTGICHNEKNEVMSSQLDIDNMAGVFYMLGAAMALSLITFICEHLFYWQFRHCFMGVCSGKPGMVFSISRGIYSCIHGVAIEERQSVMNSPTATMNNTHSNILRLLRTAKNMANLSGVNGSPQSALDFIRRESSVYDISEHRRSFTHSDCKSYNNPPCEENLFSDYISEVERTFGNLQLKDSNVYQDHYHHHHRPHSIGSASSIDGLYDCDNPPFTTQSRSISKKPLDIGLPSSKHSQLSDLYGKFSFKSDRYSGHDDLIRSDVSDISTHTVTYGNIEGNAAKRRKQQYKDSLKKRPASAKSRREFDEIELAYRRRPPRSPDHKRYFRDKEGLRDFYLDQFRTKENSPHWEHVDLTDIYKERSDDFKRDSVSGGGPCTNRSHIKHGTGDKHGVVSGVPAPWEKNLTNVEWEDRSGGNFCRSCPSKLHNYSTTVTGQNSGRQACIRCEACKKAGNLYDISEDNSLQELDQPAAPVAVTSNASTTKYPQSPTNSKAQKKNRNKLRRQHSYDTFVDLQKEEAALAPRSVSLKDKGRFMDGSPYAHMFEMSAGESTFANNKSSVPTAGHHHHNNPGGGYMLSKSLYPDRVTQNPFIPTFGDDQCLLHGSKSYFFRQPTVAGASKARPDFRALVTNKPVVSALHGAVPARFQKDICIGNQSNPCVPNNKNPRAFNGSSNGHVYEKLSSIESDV

For the compound `O=C(Nc1ccc2nc(O)sc2c1)C(=O)N1CCC(Cc2ccccc2)CC1`, in the data set with Mus musculus, the ED50 is 0.5 mg/kg.
For `Oc1ccc2[nH]c(CN3CCC(Cc4ccc([18F])cc4)CC3)nc2c1`, the Drug uptake in the data set with Liver [1] is 2.255 % ID/g; with Rattus norvegicus [2], 0.373 % ID/g; in the data set with Hippocampus it was 0.037 % ID/g; in the data set with Bone, 1.576 % ID/g; with Brain it was 0.035 % ID/g; with Muscle tissue it was 0.044 % ID/g. The Drug uptake came out at 0.391 % ID/g in the data set with Pancreas; 0.305 % ID/g with Spleen; 0.445 % ID/g in the data set on Lung; 0.068 % ID/g in the data set with Heart; 0.035 % ID/g in the data set on Cerebellum; 0.225 % ID/g in the data set on Thymus. Besides, the Drug uptake stood at 0.188 % ID/g with Intestine, 1.327 % ID/g in [4], 0.384 % ID/g with Kidney and 0.098 % ID/g in [5]. In addition, the half-life in [3] stood at 35 min.
For the compound `Oc1ccc2nc(CN3CCC(Cc4ccccc4)CC3)[nH]c2c1`, the IC50 in data set [6] came out at 209 nM. This compound also had a half-life in data set [7] of more than 480 min. This compound came in with an ED50 with Rattus norvegicus [8] of 3.3 mg/kg.
As for `O=C(Nc1ccc2nc(O)oc2c1)C(=O)N1CCC(Cc2ccc(F)cc2)CC1` [RADIPRODIL], the ED50 in the data set on Mus musculus (setting [13]) turned out to be 7.7 mg/kg. For the same compound, the inhibition in data set [9] stood at 10.1%.
With `O=C(Nc1ccc2nc(O)oc2c1)C(=O)N1CCC(Cc2ccccc2)CC1`, in the data set with Mus musculus (setting [13]), the ED50 stood at 0.5 mg/kg. Besides, the IC50 in data set [10] is 4 nM.
For `Cc1ccc(CC2CCN(C(=O)C(=O)Nc3ccc4c(c3)CC(=O)N4)CC2)cc1`, in the data set on Mus musculus, the ED50 was 0.5 mg/kg.
As for `CS(=O)(=O)Nc1ccc2[nH]c(CN3CCC(Cc4ccc(F)cc4)CC3)nc2c1`, the IC50 in [6] amounted to 57.7 nM.
`O=C(Nc1ccc2[nH]c(=O)oc2c1)C(=O)N1CCC(Cc2ccc(F)cc2)CC1` [RADIPRODIL]: the Stability entry in the data set with Liver [11] and in the data set with Plasma was “Stable” each time. The IC50 in data set [6] was determined as 69.9 nM; in data set [10], 6 nM.
As for `O=C(Nc1ccc2[nH]c(=O)oc2c1)C(=O)N1CCC(Cc2ccc([18F])cc2)CC1`, the Drug uptake in the data set on Liver [1] is recorded as 1.365 % ID/g; with Rattus norvegicus [2], 0.175 % ID/g; in the data set on Hippocampus, 0.064 % ID/g; in the data set on Bone it was 0.397 % ID/g; with Brain it was 0.054 % ID/g; in the data set with Muscle tissue, 0.069 % ID/g. In addition, the Drug uptake in the data set with Pancreas stood at 0.08 % ID/g; in the data set on Spleen, 0.169 % ID/g; in the data set with Lung it was 0.132 % ID/g; in the data set on Heart, 0.076 % ID/g; with Cerebellum, 0.046 % ID/g; in the data set on Thymus it was 0.057 % ID/g. Moreover, the Drug uptake amounted to 0.107 % ID/g in the data set with Intestine; 0.776 % ID/g in the data set on Rattus norvegicus [12]; 3.237 % ID/g in [4]; 0.377 % ID/g in the data set on Kidney; 0.056 % ID/g in data set [5]. The half-life in data set [3] stood at 50 min.

A word on the ED50: it is the dose that gives a 50% effect, or the effect in half of the subjects. What is called half-life is the time needed for the level to fall by half in the phase considered. By IC50 is commonly meant the concentration at which inhibition is half-maximal. For orientation: inhibition means the percentage by which the read-out fell short of the control.
